Assay [1] relates to DAF-12 nuclear receptor (Heterodera glycines), GAL4-LBD fusion. The assay is described as follows: hgDAF-12 GAL4 fusion reporter activation, retest – cell-based, luminescence, HEK293, GAL4-LBD fusion, confirmation (AID 743050).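 Note: 0% = DMSO low control and 100% = 2 mM sodium butyrate high control.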 To be noted: HEK293 GAL4-hgDAF12 luciferase reporter, agonist mode; at 6.8 µM; active compounds read high; percent of butyrate response.
The target of assay [2] is Oxysterols receptor LXR-beta (Homo sapiens) (UniProt P55055). The assay is described as follows: nonspecific reporter activation via LXR – cell-based, luminescence, HEK293, H. glycines campaign, counter-screen for hgDAF-12 agonist project, confirmation (AID 743051;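 active = mean activation of the triplicate above a set limit carried over from the primary screen, none filed active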). As to conditions: HEK293 Gal4-LXR luciferase reporter, 24 h; at 6.8 µM; active compounds read high. In short, it runs like this: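 System: HEK293 cells with Gal4-LXR and tk-luc reporter. Compound dosing: single nominal test compound dose of 6.8 µM. Timing: 3 h cell plating, then 24 h compound exposure at 37 °C. Detection: One-Glo luminescence after 15 min. Read-out basis: percent activation relative to median DMSO and positive-control wells. Benchmarks: DMSO low control, 0.68% final.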
Chain of Oxysterols receptor LXR-beta (Homo sapiens) (P55055 whole entry, looked up, the tested form may be a part): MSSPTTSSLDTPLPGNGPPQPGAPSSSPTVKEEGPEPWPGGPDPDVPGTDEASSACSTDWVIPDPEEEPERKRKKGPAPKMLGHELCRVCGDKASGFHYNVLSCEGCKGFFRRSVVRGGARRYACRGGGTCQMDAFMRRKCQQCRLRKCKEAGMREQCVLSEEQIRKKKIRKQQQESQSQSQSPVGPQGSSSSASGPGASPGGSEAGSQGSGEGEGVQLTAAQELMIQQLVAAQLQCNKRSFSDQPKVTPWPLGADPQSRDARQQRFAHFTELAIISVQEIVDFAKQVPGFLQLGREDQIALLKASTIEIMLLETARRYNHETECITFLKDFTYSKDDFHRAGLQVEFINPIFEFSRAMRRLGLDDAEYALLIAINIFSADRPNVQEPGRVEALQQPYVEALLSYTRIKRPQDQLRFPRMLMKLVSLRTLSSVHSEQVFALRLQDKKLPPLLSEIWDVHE

Assay [3] concerns the target Galanin receptor type 2 (Homo sapiens) (UniProt O43603). The experiment in a line: blockers of human galanin receptor 2 – cell-based, confirmation (AID 866; in the data active = inhibition above about 27%;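 note: cells stimulated with galanin at about its EC80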). As to conditions: GALR2-expressing cells, antagonist mode, at 4 µM, active compounds read high.
Assay [4] is described as follows: nonspecific BLA reporter inhibition – CHO NFAT-bla cells, FRET readout, counter-screen for GALR2 antagonist project, confirmation (AID 867;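 active = inhibition above the mean inhibition across tested compounds plus 3 SD, cut at about 27% in these data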;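 note: 0% = 500 nM thapsigargin stimulated wells and 100% = unstimulated BSA only wells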). As to conditions: beta-lactamase FRET, thapsigargin-stimulated, at 4.2 µM, active compounds read high.

The list shows a part of the results. Unmarked numbers belong to inactive results. Active and inactive are the calls of the source.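 Rule for the calls, unless noted: active = mean activation over triplicate wells above the hit cutoff derived from the earlier primary screen (cut at about 11% in these data); inactive = the rest.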

Chain of Galanin receptor type 2 (Homo sapiens) (O43603 whole entry, looked up): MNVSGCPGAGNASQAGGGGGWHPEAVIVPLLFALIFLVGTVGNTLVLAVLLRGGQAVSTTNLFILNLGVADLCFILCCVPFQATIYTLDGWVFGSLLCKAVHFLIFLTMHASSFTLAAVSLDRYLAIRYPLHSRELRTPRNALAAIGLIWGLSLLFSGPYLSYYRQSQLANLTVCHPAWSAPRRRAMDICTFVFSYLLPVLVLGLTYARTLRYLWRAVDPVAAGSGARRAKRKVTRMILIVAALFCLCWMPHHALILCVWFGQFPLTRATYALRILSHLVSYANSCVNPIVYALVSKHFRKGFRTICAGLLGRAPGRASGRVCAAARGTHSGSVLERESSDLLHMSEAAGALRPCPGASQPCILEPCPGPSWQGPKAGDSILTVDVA

For the compound `O=C(NC1CCC1)c1ccc(C#CC2CC2)cn1`, the activation in assay [1] was 13.4% (active); in assay [2], 0.57%.

Turning to `O=C(NN=Cc1ccc2c(c1)CCC2)c1ccccc1O`, the activation was 10.4% in assay [1] and 0.3% in assay [2].

For `O=C(NCCCN1CCOCC1)c1cc(-c2ccccc2F)no1`, the activation in assay [1] is 11.6% (active); in assay [2] it was 0.17%.

`COc1ccc(Nc2ccc3ccccc3c2)cc1`: the activation in assay [1] is 13% (active); in assay [2], 0.53%.

On to `CC(/C=N/NC(=O)c1cc(-c2ccc3ccccc3c2)n[nH]1)=C\c1ccco1`, for which the activation in assay [1] was 1.68%; in assay [2], 0.14%.

Turning to `Cc1ccc2nc(-c3ccc(SCC(=O)Nc4cc(C)on4)nc3)[nH]c2c1`, the activation in assay [1] is 15.6% (active); in assay [2] it was 0.54%.

Consider `Fc1ccc2[nH]c3c(N4CCN(Cc5ccc6c(c5)OCO6)CC4)ncnc3c2c1`, for which the inhibition in assay [3] is 50.2% (active); in assay [4], 24.3%.

For `O=C(CNC(=O)OCc1ccccc1)Oc1cc2oc(=O)cc(-c3ccccc3)c2cc1Cl`, the inhibition in assay [3] is 33.2% (active); in assay [4], 37% (active).

On to `O=C(NCCOc1ccccc1)c1ccccc1F`, for which the activation is 12.7% (active) in assay [1] and 0.64% in assay [2].

With `Clc1ccc2nc(CSc3ccccc3)cn2c1`, the values for the activation in assay [1] and in assay [2] were 13.2% (active) and 0.71%, respectively.

`O=C(CCSc1ccccc1)N1CCN(c2ccccc2F)CC1`: the figures for the activation in assay [1] and in assay [2] were 14.2% (active) and 0.48%, respectively.

With `c1ccc(CN=C2Nc3ccccc3CS2)nc1`, the results for the activation in assay [1] and in assay [2] were 12.9% (active) and 0.55%, respectively.

As for `c1ccc(-c2nnc(SCc3nc4ccccc4[nH]3)o2)cc1`, the inhibition in assay [3] is 13.7%; in assay [4], 5.82%.

Regarding `COc1ccc(NC(=O)c2ccc(OC)cc2)cc1`, the activation in assay [1] was 15.9% (active); in assay [2], 0.75%.

On to `CC1C/C(=N/NC(=O)c2cccs2)CC(C)(C)C1` (stereo unspecified), for which the results for the activation in assay [1] and in assay [2] were 4.24% and 0.21%, respectively.

With `COCC(C)NC(=O)c1ccc(Cl)c(Cl)c1` (stereo unspecified), the inhibition is 10.6% in assay [3] and 4.96% in assay [4].

Consider `N/C(=N\OC(=O)CCC1CCCCC1)c1ccccn1`, for which the results for the activation in assay [1] and in assay [2] were 12.3% (active) and 0.49%, respectively.

Take `O=C(/C=C/Sc1ncn[nH]1)c1ccc(Cl)cc1`: the inhibition in assay [3] is 50.7% (active); in assay [4], 17%.

On to `Cc1ccc(C(=O)Nc2ccc(C)c(S(=O)(=O)N(C)C)c2)s1`, for which the activation in assay [1] was 11.2% (active); in assay [2], 0.45%.

As to `Cc1cc(-c2n[nH]c(=S)n2/N=C/C(Br)=C/c2ccccc2)n[nH]1`, the inhibition was 44.1% (active) in assay [3] and 20.9% in assay [4].

Turning to `COc1ccc(C)cc1NC(=O)c1[nH]c(C)c(C(C)=O)c1C`, the results for the inhibition in assay [3] and in assay [4] were 22.8% and 4.72%, respectively.

For the compound `O=C(NCCc1ccc(F)cc1)c1ccc2nccnc2c1`, the activation in assay [1] is 17% (active); in assay [2], 0.74%.

With `COc1ccc(NC(=O)Nc2ccc3nsnc3c2)cc1`, the results for the activation in assay [1] and in assay [2] were 13.8% (active) and 0.54%, respectively.

In the case of `O=C(Nc1ccc2ccccc2c1[N+](=O)[O-])c1ccccc1`, the activation in assay [1] was 17.7% (active); in assay [2] it was 0.89%.

As for `COc1ccc(/C=C/C(=O)Nc2ccc(C34CC5CC(CC(O)(C5)C3)C4)cc2)cc1OC`, the values for the inhibition in assay [3] and in assay [4] were 43.6% (active) and 21.4%, respectively.

For the compound `FC(F)(F)c1cnc(Oc2ccccc2-c2nnc(-c3ccc(Cl)cc3)o2)c(Cl)c1`, the inhibition in assay [3] was 3.44%; in assay [4], 8.76%.

As for `O=C(Nc1ncccc1O)c1ccc(S(=O)(=O)N2CCCC2)cc1`, the values for the activation in assay [1] and in assay [2] were 14.2% (active) and 0.03%, respectively.

As for `Cc1cccc(N(CC(=O)Nc2ccc(-c3nc4ccc(C)cc4s3)cc2)S(C)(=O)=O)c1`, the activation in assay [1] is 19.8% (active); in assay [2] it was 0.65%.

Turning to `O=[N+]([O-])c1cc(S(=O)(=O)N2CCCC2)ccc1NN=C1CCCC1`, the activation in assay [1] is -0.65%; in assay [2] it was -0.04%.

Turning to `O=C(Nn1c(SCc2ccc([N+](=O)[O-])cc2)nc2ccccc2c1=O)c1ccc(F)cc1`, the activation is 11% (active) in assay [1] and 0.57% in assay [2].

Turning to `C/C(=N\NC(=O)OC(C)(C)C)c1ccc[nH]1`, the activation in assay [1] is 13.8% (active); in assay [2] it was 0.45%.

As for `COC(=O)c1sc(NC(=O)c2ccc(OC)cc2OC)nc1C`, the activation is 7.02% in assay [1] and 1.05% in assay [2].

Regarding `O=C(Nc1cccc(O)c1)c1ccc(C(=O)c2ccccc2)o1`, the activation in assay [1] is 12.2% (active); in assay [2], 0.51%.

For the compound `CC(C)n1c(=O)[nH]c2cc(C(=O)Nc3ccccc3)ccc21`, the results for the activation in assay [1] and in assay [2] were 5.08% and 0.17%, respectively.

Consider `Cc1cccc(NC(=S)NC(=O)c2ccc(Br)o2)c1`, for which the values for the activation in assay [1] and in assay [2] were 11.1% (active) and 0.48%, respectively.

Take `O=C(NCCc1c[nH]c2ccccc12)c1cc2ccccc2oc1=O`: the figures for the activation in assay [1] and in assay [2] were 13.4% (active) and 0.56%, respectively.

Turning to `O=[N+]([O-])c1ccc2c(c1)Nc1nc3ccccc3nc1N2`, the values for the activation in assay [1] and in assay [2] were 25.8% (active) and 1.35%, respectively.

As to `Cc1cnc(NC(=O)c2ccccn2)s1`, the activation in assay [1] was 15.6% (active); in assay [2], 0.63%.
